TRPC4 agonist: activators of mouse TRPC4 channel. Q9QUQ5. HEK293 TRPC4beta/mu-opioid, Fluo4 calcium fluorescence; active compounds read high. B-score at 10 µM. 310,000 tested, 0.49% active;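 active means B-score above 5 SD of library B-scores, and initial fluorescence ratio not above library mean plus 5 SD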;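 further: positive B-score marks a calcium rise read as TRPC4 activation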
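Material: HEK293 stable line with TRPC4beta plus mu-opioid receptor; technique: Fluo4 calcium-sensitive dye fluorescence, kinetic, 1 Hz baseline; timing: Fluo4 dye loading 45 min at room temperature, 110 s recording; controls: assay buffer as low control, maximal DAMGO as high control; read-out: integrated baseline-normalised fluorescence ratio, converted to per-well B score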
TRPC4 block: TRPC4 (mouse) channel inhibition; HEK293 TRPC4beta/mu-opioid, DAMGO-evoked Fluo4 calcium flux; active compounds read low; B-score at 10 µM; 300,000 tested, 0.39% active;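 active means B-score over 3 SD under the library average, no early fluorescence shift, positive overall ratio signal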
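Test system – stable TRPC4beta/mu-opioid receptor HEK293 cells · Probe or stimulus – DAMGO, a submaximal dose followed by a maximal one · Dosing – one concentration per compound · Signal – Fluo4 calcium fluorescence by kinetic imaging, 5 s 1 Hz baseline · Evaluation – per-well B score of integrated baseline-normalized Fluo4 ratio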
TRPC6 inh: inhibitors of mouse TRPC6 channel; Q61143; HEK293-TRPC6, membrane potential dye, ACh-evoked depolarization; active compounds read low; B-score at 10 µM; 310,000 tested, 1.1% active; AID 2553;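 active means B-score under library mean minus 3 SD, initial fluorescence not abnormally high, positive integrated signal ratio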;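 further: B-score derived from integrated fluorescence ratio over the kinetic read; more negative B-score means stronger inhibition of depolarization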
Target sequence (Q61143 whole entry, looked up): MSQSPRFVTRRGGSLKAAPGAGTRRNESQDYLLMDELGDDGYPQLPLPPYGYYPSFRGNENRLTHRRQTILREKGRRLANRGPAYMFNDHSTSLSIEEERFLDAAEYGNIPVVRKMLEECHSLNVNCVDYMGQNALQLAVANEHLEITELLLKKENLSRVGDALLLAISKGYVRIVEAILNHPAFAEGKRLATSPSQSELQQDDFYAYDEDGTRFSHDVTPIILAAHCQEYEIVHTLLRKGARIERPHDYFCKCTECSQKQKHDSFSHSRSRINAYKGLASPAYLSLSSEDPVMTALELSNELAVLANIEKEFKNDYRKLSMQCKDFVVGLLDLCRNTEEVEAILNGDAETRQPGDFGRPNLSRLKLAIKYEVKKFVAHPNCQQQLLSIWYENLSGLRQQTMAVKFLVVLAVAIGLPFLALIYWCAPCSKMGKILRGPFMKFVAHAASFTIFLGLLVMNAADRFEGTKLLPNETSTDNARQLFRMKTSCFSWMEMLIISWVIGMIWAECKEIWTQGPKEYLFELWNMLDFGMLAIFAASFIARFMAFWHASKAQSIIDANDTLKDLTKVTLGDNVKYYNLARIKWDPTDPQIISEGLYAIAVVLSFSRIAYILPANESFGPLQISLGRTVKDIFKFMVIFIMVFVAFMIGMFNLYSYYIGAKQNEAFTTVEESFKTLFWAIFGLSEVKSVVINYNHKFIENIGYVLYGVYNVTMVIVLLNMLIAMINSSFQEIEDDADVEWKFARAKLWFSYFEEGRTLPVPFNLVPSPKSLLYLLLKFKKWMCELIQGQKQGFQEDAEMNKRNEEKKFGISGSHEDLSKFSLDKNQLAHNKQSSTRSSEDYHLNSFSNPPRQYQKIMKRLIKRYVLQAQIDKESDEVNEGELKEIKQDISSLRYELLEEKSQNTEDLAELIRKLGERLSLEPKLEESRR
TRPC4 potent: allosteric potentiators of mouse TRPC4 channel | Q9QUQ5 | HEK293 TRPC4beta/mu-opioid, DAMGO EC20, Fluo-4 Ca2+ flux; active compounds read high | B-score at 10 µM | 310,000 tested, 0.42% active;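 active means B-score of calcium response area above 5 SD of library B-scores, with initial fluorescence ratio within 5 SD of library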;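 further: B-score of integrated fluorescence ratio over time as area under calcium response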
TRPC6 activator: activators of mouse TRPC6 channel | HEK293-TRPC6 membrane potential dye fluorescence; active compounds read high | B-score at 10 µM | 310,000 tested, 0.13% active | AID 2550;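 active means B-score of the integrated fluorescence ratio above library mean plus 3 SD, and starting fluorescence ratio within library mean plus 5 SD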;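 further: higher score means more depolarization so channel activation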
TRPC4 sel inh 2: second check of whether TRPC6 inhibitors also affect mouse TRPC4; shares compounds with TRPC6 inh; HEK293 TRPC4/MOR, membrane potential dye fluorescence; channel activated by saturating DAMGO dose; inhibition, % at 10 µM; 920 tested, 42% active;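 active means compounds whose fluorescence signal differed from control wells by over 3 SD, either direction, in both duplicate plates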
TRPC4 spec: selectivity of TRPC6 inhibitors: effect on mouse TRPC4; HEK293 TRPC4/mu-opioid, membrane potential fluorescence; shares compounds with TRPC6 inh; AID 2777; activity change, negative = inhibition, % at 10 µM; 920 tested, 61% active;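 active means rise or fall in signal beyond 3 SD of buffer-only wells in both replicate plates, either sign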;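 further: integrated kinetic ratio of fluorescence range over baseline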
HEK293 MPD ctr 2-1: second check of TRPC6 inhibitor effects in parental HEK293 cells. shares compounds with TRPC6 inh. parental HEK293 membrane potential dye fluorescence; maximal acetylcholine challenge after compound addition. signal change vs control, % at 10 µM. 920 tested, 31% active;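 active means membrane potential signal moving either way by over 3 SD of the maximum-effect control, in both duplicate plates, meaning non-specific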
HEK293 MPD ctr-1: parental HEK293 nonspecific activity of TRPC6 inhibitors; shares compounds with TRPC6 inh; parental HEK293 membrane potential dye fluorescence; membrane potential signal change, % at 10 µM; 920 tested, 60% active; AID 2780;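 active means membrane potential signal shifting up or down by more than 3 SD of buffer-only wells, on both duplicate plates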
HEK293 MPD ctr-2: counter-screen for TRPC6 modulators: effect in parental HEK293 cells; shares compounds with TRPC6 inh; membrane potential dye fluorescence; membrane potential signal change, % at 10 µM; 2,400 tested, 51% active; AID 488924;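 active means membrane potential signal moves up or down beyond 5 SD from buffer-only wells, on both duplicate plates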
HEK293 MPD ctr 2-2: second check of TRPC6 modulator effects in parental HEK293 cells; membrane potential dye fluorescence; after compound, maximal acetylcholine stimulation; inhibition, % at 10 µM; 2,400 tested, 14% active; shares compounds with TRPC6 inh;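 active means membrane potential signal drops by more than 5 SD from the mean control signal, in both duplicate plates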;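 further: plate controls were acetylcholine ECmax control wells for no effect and buffer only wells for full effect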
TRPC4 ctr mod: mouse TRPC4 off-target activity of TRPC6 modulators; shares compounds with TRPC6 inh; 2,400 tested, 69% active; HEK293 TRPC4/mu-opioid, membrane potential fluorescence; percent change from control (negative = decrease, positive = increase), % at 10 µM;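 active means membrane potential signal moved up or down beyond 5 SD of buffer control wells, in both duplicate plates, actives on both sides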;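 further: plate controls were assay buffer wells for no effect and DAMGO maximal-effect wells for full effect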
TRPC4 ctr inh 2: mouse TRPC4 off-target activity of TRPC6 modulators, second screen | shares compounds with TRPC6 inh | HEK293 TRPC4/mu-opioid, membrane potential dye fluorescence; stimulated with maximal-effect DAMGO | inhibition, % at 10 µM | 2,400 tested, 55% active;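 active means drop in membrane potential signal beyond 5 SD of the control wells in both duplicate plates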;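 further: TRPC4 counter screen for TRPC6 hits run under conditions tuned for TRPC6 not TRPC4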
TRPC6 inh conf: mouse TRPC6 inhibitor confirmation | inhibition, % at 10 µM | AID 488960 | shares compounds with TRPC6 inh | 3,300 tested, 43% active | HEK293-TRPC6, membrane potential dye, ACh-evoked depolarization;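 active means fluorescence ratio falls more than 5 SD below the full-stimulation control mean, in both duplicate runs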;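 further: integrated fluorescence ratio of peak minus minimum over baseline after agonist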
TRPC6 act confirm: mouse TRPC6 activator confirmation | activation, % at 10 µM | shares compounds with TRPC6 inh | 2,800 tested, 11% active | HEK293-TRPC6 membrane potential dye fluorescence, FDSS;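 active means ratio signal rise beyond 5 SD above unstimulated control wells' mean, seen in both duplicate runs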;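 further: plate controls were buffer EC0 wells for no effect and acetylcholine ECmax response for full effect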
Numbers without * were called inactive; i = inactive; . = not tested or not shown. Sampled rows, rich in hits. Any-hit rate of the full collection: about 2.3%.

SMILES | TRPC4 agonist | TRPC4 block | TRPC6 inh | TRPC4 potent | TRPC6 activator | TRPC6 inh conf | TRPC6 act confirm | others
CC(C)(C)C1CCC(=NNC(=O)C(=O)NC2CCCCC2)CC1 (stereo not given) | i | i | i | i | i | . | .
COc1cc(OC)c(OC)cc1/C=N/Nc1nc2ccccc2[nH]1 | i | i | -5.2* | i | i | i | i | HEK293 MPD ctr-2=i;HEK293 MPD ctr 2-2=i;TRPC4 ctr mod=-11%*;TRPC4 ctr inh 2=i
CC[N+](C)(CC)CCC(c1ccccc1)C1CCCCC1 (stereo not given) | i | i | -9.6* | i | i | 81%* | i | TRPC4 sel inh 2=i;TRPC4 spec=i;HEK293 MPD ctr 2-1=-16%*;HEK293 MPD ctr-1=i
Cc1c(Cl)cccc1NC(=O)N1CCCN(c2nc(-c3ccccc3)ns2)CC1 | i | i | i | i | i | . | .
COc1cc(CNCCc2ccccc2F)ccc1OCc1ccc(Cl)nc1 | i | i | -7.7* | i | i | 60%* | i | TRPC4 sel inh 2=48%*;TRPC4 spec=i;HEK293 MPD ctr 2-1=226%*;HEK293 MPD ctr-1=3.9%*
CCCOc1ccc(C(=O)NNC(=S)NC(=O)c2ccccc2[N+](=O)[O-])cc1 | i | i | i | i | i | . | .
Cc1nnc(N2C(=O)C(=O)/C(=C(\O)c3ccc4c(c3)CC(C)O4)C2c2ccccc2)s1 (stereo not given) | i | i | i | i | i | . | .
CCN1C(=S)SC(=O)C1=C1C=C(C)N(CCO)C(C)=C1 | 47* | i | i | i | 40* | . | 458%* | HEK293 MPD ctr-2=812%*;HEK293 MPD ctr 2-2=159%*;TRPC4 ctr mod=134%*;TRPC4 ctr inh 2=i
COc1ccc(CCNC(=O)C(C)OC(=O)c2nsc(Cl)c2Cl)cc1OC (stereo not given) | i | i | i | i | i | . | .
O=C1CCC(C(=O)N2CCSCC2)CN1CCc1cccc(F)c1 (stereo not given) | i | i | i | i | i | . | .
Cc1ccc2c(Cl)c(C(=O)NC3CC3)sc2c1 | i | i | i | i | i | . | .
COc1ccc(F)cc1S(=O)(=O)Nc1cc2c3c(c1)CC(=O)N3CCC2 | i | i | i | i | i | . | .
NC(=O)COC(=O)C1c2ccccc2Oc2ccccc21 | i | i | i | i | i | . | .
CC(=O)n1cc(N(C(=O)CCl)c2ccc([N+](=O)[O-])cc2)c2ccccc21 | i | i | i | i | i | . | .
CCCCN1C(=S)SC(C)(C)C1/[N+]([O-])=C/c1cccnc1 (stereo not given) | i | i | -6.6* | i | i | 57%* | . | TRPC4 sel inh 2=i;TRPC4 spec=i;HEK293 MPD ctr 2-1=i;HEK293 MPD ctr-1=i
O=C1c2ccccc2C(=O)N1CCc1nc(-c2ccccn2)no1 | i | i | i | i | i | . | .
COC(=O)Cc1cc(=O)oc2cc(OC)ccc12 | i | i | i | i | i | . | .
O=C(NC1CCCCC1)C(c1ccccc1)N(Cc1ccco1)C(=O)c1csnn1 (stereo not given) | i | i | i | i | i | . | .
CCOC(=O)CSc1nc2sc3c(c2c(=O)n1C1CCCCC1)CCN(C)C3 | i | i | -5.6* | i | i | i | i | HEK293 MPD ctr-2=i;HEK293 MPD ctr 2-2=i;TRPC4 ctr mod=8.0%*;TRPC4 ctr inh 2=46%*
CCC(=O)c1ccc2c(c1)N(CCCN(C)C)c1ccccc1S2 | i | i | -6.1* | i | i | 70%* | i | HEK293 MPD ctr-2=-232%*;HEK293 MPD ctr 2-2=72%*;TRPC4 ctr mod=-38%*;TRPC4 ctr inh 2=81%*
COc1ccccc1-c1coc2c(CN3CCCC(C)C3)c(O)ccc2c1=O (stereo not given) | i | i | -5.9* | i | i | i | i | HEK293 MPD ctr-2=i;HEK293 MPD ctr 2-2=i;TRPC4 ctr mod=i;TRPC4 ctr inh 2=i
CCN(CC)CCCOC(=O)C(c1ccccc1)c1ccccc1 | i | i | -7.2* | i | i | 61%* | . | TRPC4 sel inh 2=i;TRPC4 spec=9.6%*;HEK293 MPD ctr 2-1=i;HEK293 MPD ctr-1=12%*
CCOC(=O)C1CCCN(Cc2c(C(=O)N3CCCCC3)nc3c(C)cccn23)C1 (stereo not given) | i | i | i | i | i | . | .
Cc1cc(N2CCCC2)nc2ccc(NC(=S)NCCCOC(C)C)cc12 | i | i | -7.1* | i | i | 42%* | i | HEK293 MPD ctr-2=-126%*;HEK293 MPD ctr 2-2=i;TRPC4 ctr mod=-22%*;TRPC4 ctr inh 2=46%*
N#C/C(=N\Nc1cccc2ccccc12)c1nnc2n1CCCCC2 | i | i | i | i | i | . | .
CC1CN(C2=Nc3cccc4cccc2c34)CC(C)O1 (stereo not given) | i | i | -7.3* | i | i | 58%* | i | HEK293 MPD ctr-2=-152%*;HEK293 MPD ctr 2-2=i;TRPC4 ctr mod=-72%*;TRPC4 ctr inh 2=46%*
Cc1ccc(N=Cc2cc(Br)cc(Cl)c2O)cc1 | i | i | i | i | i | . | .
CC(=O)/C(C(=N)N1CCN(C(c2ccccc2)c2ccccc2)CC1)=C(\C)O | i | i | -7* | i | i | i | i | TRPC4 sel inh 2=i;TRPC4 spec=i;HEK293 MPD ctr 2-1=i;HEK293 MPD ctr-1=i

From PubChem BioAssay
